Source: PubChem
NF-kB neuron act = compounds increasing NF-kB expression in human neuronal cells. NF-kB reporter expression; active compounds read high. fold change at 12.5 µM. actives 1.6% (n = 190,000). AID 1239; in the data active = fold change above about 3.3
FLuc stim CS = firefly luciferase counter-screen for stimulation assays. P08659. ATPlite luciferase biochemical, luminescence, 10 min; 0 = ATP-free wells, 1 = DMSO control. activation factor at 10 µM. 200,000 tested, under 10 active. AID 1027;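 active = luciferase activation factor, scaled between plate controls, of at least 2 with compound at 10 µM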
Target sequence (P08659 whole entry, looked up): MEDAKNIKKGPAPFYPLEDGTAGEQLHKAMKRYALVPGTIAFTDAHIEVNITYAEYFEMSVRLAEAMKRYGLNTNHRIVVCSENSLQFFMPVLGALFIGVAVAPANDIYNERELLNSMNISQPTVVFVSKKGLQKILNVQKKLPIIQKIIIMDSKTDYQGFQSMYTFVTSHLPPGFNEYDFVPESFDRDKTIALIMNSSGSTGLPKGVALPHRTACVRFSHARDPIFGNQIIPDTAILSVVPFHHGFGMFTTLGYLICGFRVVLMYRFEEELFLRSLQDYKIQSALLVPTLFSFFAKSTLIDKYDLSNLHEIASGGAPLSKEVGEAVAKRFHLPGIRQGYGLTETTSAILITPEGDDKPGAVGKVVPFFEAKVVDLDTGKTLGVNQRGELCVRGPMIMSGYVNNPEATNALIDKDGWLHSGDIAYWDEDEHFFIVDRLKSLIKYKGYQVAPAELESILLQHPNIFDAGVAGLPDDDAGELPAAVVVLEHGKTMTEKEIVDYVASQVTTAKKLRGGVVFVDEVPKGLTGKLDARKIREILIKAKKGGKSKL
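Assay system – cell-free luciferase reagent · Medium – PBS-based ATP solution · Dosing – test compounds dosed from 2 mM stocks in 100% DMSO · Timing – 10 min, room temperature · Technique – light output (luminescence) · Measure – luminescence gain marking luciferase activators · Controls – No-ATP low control, compound-free enzyme-plus-ATP high control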
sdo1 growth = compounds rescuing growth of sdo1-depleted yeast, bone marrow failure model. AID 817. S. cerevisiae sdo1-depleted JHY4D growth rescue, OD600 30 h; active compounds read high; pdr5 snq2 efflux-pump mutant strain. z-score at 10 µM. actives 0.21% (n = 140,000);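 active = z-score above 3 at both the 24 hr and the 30 hr optical density reads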
FLuc inhib CS = Photinus pyralis luciferase inhibition counter-screen. P08659. ATPLite firefly luciferase biochemical luminescence, 10 min. inhibition, % at 10 µM. actives 1.5% (n = 200,000);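 active = inhibition above about 50% when tested at 10 µM, limit read from the data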
STAT1 activator = increases IFN-gamma driven STAT1 reporter signal | NIH 3T3 STAT1-luciferase reporter, luminescence; 100% = IFN-gamma alone, no compound | activation (% of control), % at 5.5 µM | AID 932 | actives 2.6% (n = 200,000);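 active = activation above the screen-wide mean activation plus 3 SD, cut at about 130% in these data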
APP 5'UTR act = APP 5'UTR luciferase reporter activation; SH-SY5Y APP 5'UTR luciferase reporter, luminescence; zero percent = DMSO vehicle wells; activation, % at 2 µM; actives 1% (n = 190,000);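 active = activation above a set limit, based on mean plus 3 SD of controls, cut at about 140% in these data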
STAT1 act conf = STAT1 activation, confirmation assay; shares compounds with STAT1 activator; AID 1262; actives 97% (n = 1,200); NIH 3T3 STAT1-luciferase reporter, IFN-gamma potentiation, luminescence; 100% = IFN-gamma EC80 alone, no compound; activation (% of control), % at 5.7 µM;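 active = activation above a set limit carried over from the earlier primary STAT1 screen, cut at about 140% in these data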
NFkB act STAT1ct = counter-screen for STAT1 activators: NF-kappaB activation. shares compounds with STAT1 activator. HEK293T NF-kB luciferase reporter, TNF-alpha stimulated, luminescence; 100% = TNF-alpha with vehicle only. activation (% of control), % at 5.7 µM. actives 43% (n = 1,200). AID 1306;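 active = activation above the mean of solvent-only control wells plus 3 SD, set per campaign, cut at about 130% in these data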;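 note: TNF-alpha given at a submaximal dose yielding about 80% of full reporter signal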
STAT3 act STAT1c = counter-screen for STAT1 activators: human STAT3 activation | activation (% of control), % at 5.7 µM | actives 46% (n = 1,200) | U3A cells STAT3-luciferase reporter, IL-6, luminescence; cells lack STAT1; 100 = IL-6 alone, no compound effect | shares compounds with STAT1 activator;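 active = activation above the solvent-only control well mean plus 3 SD, set per plate batch, cut at about 110% in these data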;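 note: higher means more STAT3 reporter activation so hits are non-selective activators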
Hits are given with their value; 0 = inactive; - = no result shown. The list is not random: actives were taken first. Their share in the collection is about 4.3%.

SMILES	NF-kB neuron act	FLuc stim CS	sdo1 growth	FLuc inhib CS	STAT1 activator	APP 5'UTR act	STAT1 act conf	NFkB act STAT1ct	STAT3 act STAT1c
O=c1c(-c2nc3ccccc3s2)cccn1Cc1ccccc1	3.72	0	0	0	161.2	0	210.6	0	0
FC(F)(F)c1cnc2c(-c3ccccc3)n[nH]c2c1	0	0	-	0	161.1	0	136.9	0	0
O=C(O)c1ccc(N/N=C/c2cccc(F)c2)cc1	5.03	0	0	0	161.0	0	202.8	0	117.7
O=c1[nH]c2ccccc2nc1/C=C/c1ccc(F)cc1	0	0	-	68.4	158.6	0	165.8	0	0
COC(=O)c1ccc(Cl)c(NC(=O)CN(c2ccccc2)S(=O)(=O)c2ccc(OC)cc2)c1	0	0	0	0	0	0	-	-	-
CCn1cc(C(=O)OCC(=O)NCc2ccccc2Cl)c(=O)c2ccc(C)nc21	0	0	-	0	0	0	-	-	-
Cc1cc2cc3c(cc2nc1SCC(=O)O)OCCO3	0	0	0	0	0	0	-	-	-
CCOC(=O)c1c(C)[nH]c(N=Nc2ccc(C)cc2)c1C	4.07	0	0	0	154.2	140.8	230.3	146.5	0
CC(C)Cn1c(=O)c(C(=O)N/N=C/c2cccc(F)c2)c(O)c2ccccc21	0	0	0	0	0	0	-	-	-
CCN(CC)CCNC(=O)c1ccc(-n2c(C)cc3c2CCCC3=O)cc1	0	0	-	0	0	0	-	-	-
O=C(CN1CCCCCC1)Nc1cccc([N+](=O)[O-])c1	0	0	-	0	0	0	-	-	-
Clc1ccc2nncn2n1	0	0	-	0	0	0	-	-	-
Cc1cccc(NC(=O)Cn2cnc3ccc(S(=O)(=O)N4CCC(C)CC4)cc3c2=O)n1	0	0	0	0	0	0	-	-	-
CCSc1nncn1/N=C/c1ccc(OC)c(OC)c1	0	0	0	0	0	0	-	-	-
Cc1ccc(-c2csc(C(C#N)=C3CCCC3)n2)cc1	0	0	0	0	0	0	-	-	-
C=CCn1c(SCC2=C(C(=O)OCC)C(C)NC(=O)N2)nnc1C1CCCCC1 (configuration not stated)	0	0	0	0	0	0	-	-	-
COC(=O)C1=NNC2(c3ccc(C)cc3)C(=O)N(c3ccc(C)cc3)C(=O)C12 (configuration not stated)	0	0	-	0	0	0	-	-	-
N#Cc1cccc(NCC(=O)Nc2ccc3c(c2)OCCO3)c1	6.85	0	-	65.2	167.3	190.2	180.3	0	115.1
Fc1ccc(/C=N/NC2=Nc3cccc4cccc2c34)cc1	0	0	0	57.9	167.4	166.6	200.5	136.9	152.9
NNc1nc2c(F)cc(F)cc2s1	0	0	0	0	156.1	166.6	0	0	115.7
CCOc1ccc(CCNC(=O)C(O)c2ccccc2)cc1 (configuration not stated)	0	0	0	0	0	0	-	-	-
O=C(CSc1nc2ccccc2c(=O)n1NC(=O)c1ccccc1)c1ccccc1	0	0	0	0	150.7	0	159.1	0	124.9
CCOc1ccc2nc(NC(=S)N(C)C)sc2c1	12.3	0	0	0	182.9	167.1	293.2	134.1	0
CCOc1ccc2nc(N3CCOCC3)nc(C)c2c1	3.84	0	0	0	154.9	0	181.3	0	0
CCOC(=O)c1nnn(CC(=O)N2N=C(c3ccccc3)CC2c2ccccc2)c1C(=O)OCC (configuration not stated)	0	0	0	0	0	0	-	-	-
SMILES	NF-kB neuron act	FLuc stim CS	sdo1 growth	FLuc inhib CS	STAT1 activator	APP 5'UTR act	STAT1 act conf	NFkB act STAT1ct	STAT3 act STAT1c
O=C1N(Cc2cccnc2)C[C@@H]2C[C@@H](c3cccc(OC4CCCC4)c3)N3CCC[C@@]123	0	0	-	0	0	0	-	-	-
CC(C)(C)NC(=O)NC(=O)COc1ccc(Br)cc1Br	5.1	0	0	0	196.5	150.8	242.9	0	113.6
CN(C)S(=O)(=O)c1cccc(C(=O)Nc2ccccc2)c1	0	0	-	0	0	0	-	-	-
O=C1CNC(=S)N1c1nc(-c2ccccc2)cs1	0	0	0	0	153.5	0	188.2	0	115.1
O=C(Nc1ccncc1)c1cccc(F)c1	0	0	0	0	0	0	-	-	-
CC(C)N(C(=O)CSc1nc2ccccc2n1Cc1ccc(F)cc1)C(C)C	0	0	0	0	0	0	-	-	-
COc1ccc(/C=N/N=C2\SC(CC(=O)O)C(=O)N2c2ccccc2)cc1 (configuration not stated)	0	0	0	0	0	0	-	-	-
Cc1cc(Oc2ccccc2)nc(N)n1	0	0	0	0	0	0	-	-	-
Cc1nnc(SCC2=C(C(=O)O)N3C(=O)C(NC(=O)c4cccc(F)c4F)C3SC2)s1 (configuration not stated)	0	0	-	0	0	0	-	-	-
CCCC/C(O)=C/c1nc2ccccc2[nH]c1=O	0	0	0	0	0	0	-	-	-
NC(=O)c1cc2ccc(O)cc2oc1=NCc1ccccc1	0	0	0	0	0	0	-	-	-
Clc1ccc2nc(N3CCCCC3)sc2c1	4.87	0	0	0	166.0	173.0	207.5	137.9	0
NNC(=O)c1ccc2nc(-c3ccc(Br)cc3)cn2c1	0	0	-	0	162.1	0	207.6	0	115.1
Cn1c(=NC(=O)c2ccccc2[N+](=O)[O-])sc2cc(S(C)(=O)=O)ccc21	0	0	0	0	176.9	177.9	248.7	0	0
O=C(Nc1nc2ccccc2[nH]1)c1cccc([N+](=O)[O-])c1	-	0	-	0	156	0	169	0	120
CN(C)C(=S)Nc1nc2ccccc2s1	9.1	0	-	0	164.8	0	169.8	137.9	0
CC(=O)COc1ccc2c(C)c(-c3ccccc3)c(=O)oc2c1	0	0	-	0	155.7	0	155.8	0	0
C=CCN1C=CC(=C/C=C(/C#N)C(=O)OCC)C=C1	4.57	0	0	81.7	175.3	142.8	210.1	133.2	117.3
CN1C(CC(=O)c2ccccc2)CCCC1CC(O)c1ccccc1 (configuration not stated)	0	0	0	0	0	0	-	-	-
O=C(Nc1nn[nH]n1)c1cccc(Oc2ccccc2)c1	0	0	0	0	0	0	-	-	-
Cc1cnc(NC(=O)Nc2ccc(Cl)cc2)s1	25.6	0	-	0	296.5	0	281.6	138.0	141.5
C=CCO/N=C(/CCC)C1=C(N)CC(C)(C)CC1=O	0	0	-	0	0	0	-	-	-
O=C(OCC(=O)N1CCOCC1)c1ccccc1Cc1ccccc1	5.54	0	0	0	158.3	0	197.9	139.5	136.8
